Assay outcomes (PubChem)
COUP-TFII inh = NR2F2 transcriptional activity inhibitors, primary screen, cell-based, luciferase reporter, HEK293T, luminescence; inhibition, % at 8.6 µM; COUP transcription factor 2 (Homo sapiens), P24468; HEK293T NGFI-A luciferase reporter; AID 686940, 2013; actives 0.7% (n = 370,000);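 active = inhibition above a per-plate cutoff, mean inhibition of test wells between control levels plus 3 SD, cut at about 38% in these data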;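 also: cells cotransfected with COUP-TFII expression vector driving the NGFI-A reporter; 0% = median of COUP-TF2 test wells and 100% = reporter-only cells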
Target sequence (P24468 whole entry, looked up): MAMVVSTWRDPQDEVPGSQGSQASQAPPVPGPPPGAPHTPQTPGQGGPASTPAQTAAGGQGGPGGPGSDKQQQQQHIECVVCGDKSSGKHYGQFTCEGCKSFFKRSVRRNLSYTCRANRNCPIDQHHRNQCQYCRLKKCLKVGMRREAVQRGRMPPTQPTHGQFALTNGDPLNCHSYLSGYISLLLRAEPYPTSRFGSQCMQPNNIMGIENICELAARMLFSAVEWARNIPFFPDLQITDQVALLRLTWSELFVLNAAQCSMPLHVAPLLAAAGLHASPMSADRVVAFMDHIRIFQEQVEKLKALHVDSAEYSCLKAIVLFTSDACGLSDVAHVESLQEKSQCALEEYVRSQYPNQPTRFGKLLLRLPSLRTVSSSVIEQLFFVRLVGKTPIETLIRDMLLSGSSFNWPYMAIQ
NR2E3 ag-1 = NR2E3 agonists in two-hybrid cells, primary screen, cell-based, luminescence, CHO-S, Gal4-NCOR/VP16-NR2E3; Photoreceptor-specific nuclear receptor (Homo sapiens), Q9Y5X4; luciferase; inhibition of corepressor binding, % at 3.98 µM; actives 0.35% (n = 360,000); AID 602229, 2012;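 active = inhibition above the mean of all tested compounds plus 3 SD, cut at about 70% in these data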;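 also: 0% = DMSO with NR2E3 transfected cells and 100% = cells lacking NR2E3 construct; higher means lower luciferase signal from less NR2E3 corepressor binding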
GalR3 antagonist = GalR3 antagonists in HEK293 cells, primary screen, cell-based, fluorescence readout. HEK293 GalR3-CNG cAMP membrane potential fluorescence; galR3 body fused to GalR1 C-terminus. actives 0.44% (n = 360,000). inhibition, % at 3 µM. Galanin receptor type 3 (Homo sapiens), O60755;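 active = inhibition above the screen-wide average plus 3 SD, cut at about 13% in these data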;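 also: forskolin and galanin both at EC90 stimulate the cells; cAMP rise reported by CNG channel membrane potential dye signal; 0% = forskolin plus galanin with DMSO and 100% = forskolin alone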
Target sequence (O60755 1-299 limits assumed): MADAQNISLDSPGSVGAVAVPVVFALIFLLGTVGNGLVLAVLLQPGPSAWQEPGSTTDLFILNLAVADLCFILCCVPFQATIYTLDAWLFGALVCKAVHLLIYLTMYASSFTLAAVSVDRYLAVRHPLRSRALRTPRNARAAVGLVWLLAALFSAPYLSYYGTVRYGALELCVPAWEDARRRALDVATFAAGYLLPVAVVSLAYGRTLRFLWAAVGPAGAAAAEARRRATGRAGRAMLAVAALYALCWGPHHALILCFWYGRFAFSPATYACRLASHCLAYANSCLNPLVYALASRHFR
SMARCA2 act = SMARCA2 (BRM) function activators, primary screen, cell-based, luminescence, high throughput. MG213 cells, MMTV-luciferase reporter, dexamethasone, overnight. activation, % at 9.1 µM. actives 1% (n = 370,000). AID 652017, 2013; in the data active = activation above about 7.8%;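 also: 0% = vehicle wells and 100% = reference activator wells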
NR2E3 ag-2 = inhibitors of NR2E3-RetCOR corepressor binding, primary screen, NR2E3 agonist project, biochemical, TR-FRET, GST-NR2E3, biotin-RetCOR. Photoreceptor-specific nuclear receptor (Homo sapiens), Q9Y5X4. 1536-well. inhibition of corepressor binding, % at 4.78 µM. actives 0.12% (n = 320,000);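 active = percent inhibition above the cutoff of mean plus 3 SD of all tested compounds, set per screening campaign, cut at about 20% in these data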;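 also: 0% = DMSO wells and 100% = biotin wells as full block of FRET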
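Material: NR2E3–RetCOR corepressor complex | Quantity: 1.35 nM GST-tagged NR2E3 final | Schedule: 5 h at 4 °C | Replication: Singlicate compound wells | Reagent: RetCOR corepressor, biotinylated, 7 nM | Controls: Biotin wells as high control, 0.6% DMSO wells as low control | Signal: TR-FRET, Eu(K)-anti-GST donor, streptavidin-D2 acceptor, ex 340, em 617/671 nm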
SMARCA2 act conf = SMARCA2 (BRM) function activators, confirmation, cell-based, luminescence, triplicate; shares compounds with SMARCA2 act; MG213 cells, MMTV-luciferase with dexamethasone, overnight; MG213 cells expressing E1A, Rb sequestered; DMSO wells 0%, reference activator 100%; activation, % at 9.1 µM; actives 30% (n = 3,500);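 active = activation above its plate's cutoff, the mean activation of tested wells plus 3 SD, cut at about 7.9% in these data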
VP16 Luc act = GAL4-VP16 luciferase reporter activation, counter-screen for SMARCA2 (BRM) activator project, cell-based, pG5luc, luminescence, high throughput. shares compounds with SMARCA2 act. HEK293 GAL4-VP16 pG5luc reporter; scaled: DMSO wells 0%, SAHA wells 100%. activation, % at 9.1 µM. actives 41% (n = 3,500). AID 686939, 2013;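 active = activation above the solvent-only control well mean plus 3 SD, averaged across control plates, cut at about 5.2% in these data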
Numbers without * were called inactive; / = no result shown; ! = not active in a repeat. Rows were chosen to be rich in hits. Some 2.2% of all compounds tested hit in one or more screens of this group.

SMILES | COUP-TFII inh | NR2E3 ag-1 | GalR3 antagonist | SMARCA2 act | NR2E3 ag-2 | SMARCA2 act conf | VP16 Luc act
Nc1nc(SCc2ccccc2)c2ncn(CCO)c2n1 | -8.6 | -1.1 | 0.4 | -5.0 | / | / | /
CCC(NC(=O)CCCN1C(=O)COc2ccc(C)cc21)c1ccccc1 (stereo not drawn) | 5.0 | / | / | -6.0 | / | / | /
O=C1CC(c2ccccc2)Sc2nc3ccccc3n21 (stereo not drawn) | -43.6 | -105.9 | -5.3 | 11.7* | -8.3 | 8.8* | 8.6*
CCC(=O)Nc1cc2c(cc1Cl)-c1ccccc1C2 | -13.3 | -55.8 | -6.2 | 9.5* | / | 3.2 | 4.6
O=c1[nH]c(CN2CCN(S(=O)(=O)c3ccccc3C(F)(F)F)CC2)nc2sc3c(c12)CCCC3 | -1.7 | -10.6 | -0.6 | 11.6* | 3.1 | -2.5 | -0.1
Cc1ccc(CSc2nnc(-c3ccc(NS(=O)(=O)c4ccccc4)cc3)o2)cc1 | -0.3 | -4.8 | -11.8 | 11.3* | -1.3 | -2.0 | -1.5
CC(=O)NCCc1cc2ccc(C)c(C)c2[nH]c1=O | -8.9 | 6.8 | 0.6 | 8.3* | -1.5 | -1.3 | 0.7
Cc1ccc(NC(=O)N2CCC(c3nc4ccc(Cl)cc4[nH]3)CC2)cc1F | 7.6 | / | / | -4.4 | / | / | /
O=[N+]([O-])c1ccc2[nH]c(=S)[nH]c2c1 | -11.6 | 28.4 | -7.6 | 10.4* | / | 10.5* | 0.1
O=C(C1CCCN1S(=O)(=O)c1ccc(Br)s1)N1CCc2ccccc2C1 (stereo not drawn) | 4.7 | / | / | -3.9 | / | / | /
CCc1cc2cc(C(=O)Nc3ccccc3F)sc2s1 | -33.5 | -21.5 | -7.6 | 2.9 | 1.9 | / | /
Oc1ccc(-c2cn3ccccc3n2)cc1 | -46.1 | -48.6 | -4.0 | 5.6 | 1.4 | / | /
O=C1NC(=S)SC1=Cc1cc(Br)ccc1O | 0.4 | 23.2 | 1.7 | -2.6 | / | / | /
CCN(CCC(=O)Nc1cc([N+](=O)[O-])ccc1OC)Cc1ccccc1 | -4.2 | -12.2 | -2.3 | 9.7* | -0.9 | -1.8 | 0.2
O=C(O)c1ccc(N=Nc2c(O)[nH]c3cc(Cl)ccc23)cc1 | -25.4 | -126.3 | 2.5 | 13.7* | 3.6 | 12.0* | 13.6*
COc1ccc(-c2csc(N(C)C(=O)c3ccco3)n2)cc1 | -60.8 | -105.2 | -5.9 | 8.0* | -2.7 | 6.4 | 7.9*
COc1ccc(CNCC#Cc2ccccc2)cc1 | -21.5 | / | / | -3.3 | / | / | /
C#CC(c1ccccc1)(c1ccccc1)n1ccnc1 | 12.0 | 18.4 | -4.4 | -1.1 | / | / | /
COc1cc(C=O)ccc1OCc1cccc(Br)c1 | -31.4 | -115.8 | 0.1 | 0.4 | -0.2 | / | /
Cc1ccc(S(=O)(=O)N2CCCC2c2cccc3[nH]cc(C)c23)cc1 (stereo not drawn) | 9.8 | / | / | -1.3 | / | / | /
COc1ccc(C2=NN(C(=O)CN3CCOCC3)C(c3nc4ccccc4[nH]3)C2)cc1 (stereo not drawn) | -50.8 | -95.7 | 1.7 | 11.1* | -4.5 | 7.3 | 7.6*
COc1ccc([C@H]2CC(=O)C[C@@H](CCn3cc(-c4ccc(F)cc4)nn3)O2)cc1 | -9.1 | -30.8 | -6.1 | 9.6* | / | -3.0 | 1.3
COc1ccc(/C=N/NC(=O)CN(C2=NS(=O)(=O)c3ccccc32)c2ccccc2)cc1OC | -7.0 | -23.1 | 5.9 | 8.1* | 3.4 | 6.1 | 0.6
O=C(CCc1ccccc1)N[C@H]1[C@@H](OC(=O)c2cccnc2)CCC[C@]12C(=O)N(Cc1ccccc1)c1ccccc12 | 10.3 | / | / | -0.1 | / | / | /
Cc1ccccc1NC(=O)c1cccc(C(F)(F)F)c1 | -3.9 | -7.4 | -2.6 | 8.2* | 3.2 | 4.9 | 1.5
SMILES | COUP-TFII inh | NR2E3 ag-1 | GalR3 antagonist | SMARCA2 act | NR2E3 ag-2 | SMARCA2 act conf | VP16 Luc act
CCNC(=O)CSc1nc2sccc2c(=O)n1-c1ccccc1 | 5.0 | -18.1 | -7.6 | 0.4 | -1.0 | / | /
CCOc1ccc(NC(=O)CSc2nnc(-c3ccncc3)n2CC2CCCO2)cc1 (stereo not drawn) | 15.5 | -8.6 | 0.4 | -3.8 | 2.3 | / | /
Cc1ccccc1OCCn1cc(C(=S)N2CCCC2)c2ccccc21 | 1.3 | -11.7 | -3.8 | -3.9 | -2.2 | / | /
ClCCn1cnc2c(SCc3ccccc3)ncnc21 | -79.9 | -58.6 | -5.0 | 8.0* | / | 3.7 | 5.2*
C=CCN(Cc1ccccc1)C(C#CC(=C)C)Cc1ccccc1 (stereo not drawn) | 1.2 | / | / | -4.0 | / | / | /
c1ccc(CSc2nnc(NC3CCCCC3)s2)cc1 | -39.5 | -104.3 | -6.4 | 15.5* | / | 6.2 | 8.6*
COc1cccc2cc(NC(=O)C3CCCCC3)c(=O)oc12 | -67.6 | -25.6 | -2.9 | 12.2* | 6.7 | 7.8* | 10.4*
COc1ccc(C(=O)NC(=O)Nc2cc(C)ccn2)cc1 | -65.5 | -130.9 | -5.4 | 11.7* | 4.0 | 2.3 | 4.5
C/C(=N/NC(=O)c1ccc(C)s1)c1ccncc1 | -44.1 | -45.5 | -2.6 | 1.1 | / | / | /
COc1ccc(CC(=O)Nc2cccc(-c3nnc(-c4ccccc4)o3)c2)cc1OC | -2.4 | -38.1 | -2.5 | -4.8 | / | / | /
c1cncc(-c2nc3cc4ccccc4cc3[nH]2)c1 | -39.6 | -147.1 | 1.5 | 8.4* | -0.3 | 13.2* | 17.5*
CCc1sc(NC(=O)CN2CCOCC2)nc1-c1ccccc1 | 12.9 | -5.4 | 0.5 | 8.7* | 1.1 | -2.7 | -1.9
CCOC(=O)c1ccc2c(c1)C1C=CCC1C(C(=O)O)N2 (stereo not drawn) | / | / | / | / | 8.7 | / | /
Cc1ccc(SCC(=O)Nc2ccc(N3CCN(C)CC3)c(F)c2)cc1 | -29.2 | -48.9 | -6.2 | 10.6* | 3.3 | 4.7 | 3.7
CCC[C@H]1[C@@H](NS(=O)(=O)c2ccccc2[N+](=O)[O-])CC[C@@]23CCCN2C(=O)CCC[C@@H]13 | -19.0 | / | / | / | / | / | /
C(=Cc1cccnc1)c1ccncc1 | 6.2 | 0.9 | -5.1 | -2.8 | / | / | /
COc1ccc(CN(CCN2CCOCC2)C(=O)c2cccc(F)c2F)cc1OC | -11.7 | / | / | -1.5 | / | / | /
CCOc1ccc(OCc2cccc(C(=O)N3CCOCC3)c2)cc1 | -40.0 | -198.6 | 0.3 | 12.2* | -1.7 | 5.5 | 9.7*
O=C(COc1ccccc1)NCC1(N2CCCCC2)CCCCC1 | -19.6 | 18.2 | -4.3 | 9.6* | 2.4 | -1.9 | 0.4
O=C1C=C(c2cccs2)C[C@H](c2ccccc2)[C@H]1n1nnc([N+](=O)[O-])n1 | 9.5 | 45.0 | -1.6 | 8.3* | 1.9 | 8.3* | 1.6
